In the EternaBench riboswitch data:

Tested on: MS2 coat protein
Assay: apparent Kd, MS2 coat protein; higher = weaker binding; RNA-MaP array; FMN 200 µM where present
In short: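 SNAP-549-labelled MS2 coat protein, doubled from 0.7 or 1.5 nM to 3 µM, was titrated over designs transcribed by stalled E. coli RNA polymerase on Illumina sequencing-chip clusters. Titrations were run without and then with constant ligand in 100 mM Tris-HCl pH 7.5, 80 mM KCl, 4 mM MgCl2, BSA, DTT, yeast tRNA and Tween-20. The apparent Kd is the median of filtered per-cluster fits to green signal normalised to red-channel RNA signal and control-cluster median Fmax.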

[1] = designed as: ON switch for flavin mononucleotide, no ligand
[2] = ligand present: flavin mononucleotide, designed as: ON switch for flavin mononucleotide
[3] = designed as: OFF switch for flavin mononucleotide, no ligand
[4] = ligand present: flavin mononucleotide, designed as: OFF switch for flavin mononucleotide

Row | Sequence | apparent Kd [1] [nM] | apparent Kd [2] [nM] | apparent Kd [3] [nM] | apparent Kd [4] [nM]
1 | GCGUAACAUGAGGAUCACCCAUGUACCCGAGAAUUCGGGUCGAGAAGGGUGACCGGUCGUUUGGCACAGGAUAUCGACGUUGUG | 19.4 | 14.5 |  | 
2 | UGAUAGGACAGAGGAUAUACGGAUAGGAUCUACUAUCCUCCUUAAAUAACAUGAGGAUCACCCAUGUAGAAGGCUGUCCUAUCU |  |  | 17.2 | 39
3 | UGUUUUUAUGUGAGGAUAUGGGUUUGGUUGCGGGCUUAGAAGGUACAUGAGGAUCACCCAUGUACUUUGUGCAU |  |  | 16.4 | 17
4 | GCCAUUGCAUGAGGAUAUGCUCCCGUUUCGGGAGCAGAAGGCAUGUCAUAAGACAUGAGGAUCACCCAUGUAGUUAAGAUGGCA | 398 | 15.2 |  | 
5 | UCGUAUACACAAGGAUAUCGAUGGCUUGUAGAUGCUACAUGAGGAUCACCCAUGUUUUUAUAUUGUGAGAAGGUGUAGUGUCGU | 141 | 221 |  | 
6 | ACGCUUUGGGAGAAGGUACUUUAAAUUUUUUCCACAUGAGGAUCACCCAUGUAAGGAUAUCCCAUCGUUAAAUAUUCUACAGCA |  |  | 8.4 | 7.06
7 | UGUCGGAGCAGAGGAUAUUACAUGAGGAUCACCCAUGUAUGAACCAAUAGCAGGAAACAGCAAUGUAAGAAGGCUGCUCCGACA |  |  | 10.3 | 77.4
8 | UCCUUGGUACAGAAGGACCGAGCUCCGUAGCAGGUAGGAUAUGUACAUGAGGAUCACCCAUGUCAGCGGUAAUUACCAGUAUUC |  |  | 40.2 | 29.1
9 | GCGUUGAACGAGAAGGCCAAUACAUGAGGAUCACCCAUGUUUAGAUGUUUUGGAGGAUAUCGUACGUAGUCAAAAGAGCAACGC |  |  | 11.3 | 10.2
10 | AAAUUACAUGAGGAUCACCCAUGUUUAAAAAAUAUAGGAUAUGUAAAAAAAAAAAAAAAAACAGAAGGGUAAAAAA | 44.8 | 42 |  | 
11 | GCGAUUUUGUAAGGAUAUACACGAGUUUUAAGUGUAGAAGGUACUUACAUGAGGAUCACCCAUGUAUUAAUGAUUACUAGUCGC | 6.99 | 6.33 |  | 
12 | AUUAUACAUGAGGAUCACCCAUGUAAUUAAUUAAUUAAGAUCUAGGAUAUCAGCUCGUUUAGAGCUGAGAAGGAGAUCACAUGU | 30.1 | 18.8 |  | 
13 | GAGAGGUCAGGAUAUACGGAGAGAGGGAGUUGGUGAGGGUAACAUGAGGAUCACCCAUGUAGAAGGGACUAAGG |  |  | 27.6 | 30.1
14 | CCAUCGAGUGUGAGGAUAUGCUGUUCGAAAGAGCAGCAGAAGGCACAUGAGGAUCACCCAUGUGGAUACGGUGG |  |  | 29.1 | 212
15 | GUCUUGAUAGGAUAUACAUGAGGAUCACCCAUGUCCCACCCGUUACCUCUGGCCCUAUGUAGAAGGAUCGUCUG |  |  | 50.2 | 45.6
16 | GGACGUCAGAUUAACAUGAGGAUCACCCAUGUCUUUUGACAUGAGGAUAUGGUUGGUAAUUCCAACCAGAAGGCAUGGACGUCC | 1100 | 125 |  | 
17 | ACCCGCAAACGUUGGAAUCGUAAGAGAAGGUGGACAUGAGGAUCACCCAUGUGCAUCCUGCGUUCCAAGGAUAUCUUACUGAAU |  |  | 10.9 | 48
18 | GUCAGCUCGUGAGGAUAUACAACACUGCUCCGGCAGUGUAUUAAGAUCACAUGAGGAUCACCCAUGUAGAAGGCACGAGCUGAU |  |  | 13.3 | 237
19 | UGUCCACAUGAGGAUCACCCAUGUCAGGAGGUGACAGGAUAUUGCGAAAAAAAAAAAAAGCAAGAAGGGUCUGAUU | 244 | 89.5 |  | 
20 | UGGUACUAGGGAGGAUAUGGGAAGAUACAUGAGGAUCACCCAUGUUUUAGAAUGCCGAGAGGCAACUAGAAGGCCCUAGUACCU | 1110 | 74.5 |  | 
21 | GCUUGAGCAGGAUAUACAAGCUUGAGCUGAAAAGUUCGAGUACAUGAGGAUCACCCAUGUAGAAGGGUUCGAGU |  |  | 27.5 | 32.3
22 | CCUCGACGGUAGGAUAUCGUCAAACUAUUGUGAUGAGAAGGACUGACAUGAGGAUCACCCAUGUUAACGUGAUG |  |  | 18 | 26.2
23 | GGUGCACGCACAGGAUAUCCGGCGGAGCUCGUCGGAGAAGGGUGACAUGAGGAUCACCCAUGUACGUGCAAUCCAGUUUGAGAG | 23.8 | 28.3 |  | 
24 | ACAUGAGGAUCACCCAUGUUUUUCGGGUACUCUUUUUACAGCAAGGAUAUGCAUUAUUUUUUUACGCAGAAGGUGCUUUACGUC |  |  | 114 | 196
